The record followed here is ChEMBL document CHEMBL1133365, “Synthesis and class III type antiarrhythmic activity of 4-aroyl (and aryl)-l-aralkylpiperazines” (2000).

What is called EC20 is the point of the concentration-response curve where the effect stands at 20%. Lower therefore signals an effect from little substance.

A value given as a limit tells only on which side of the number the result lay.

The species named for assay [1] is Mustela putorius furo. Kind of assay: Dose required to produce 20% increase in effective refractory period in male ferret. It counts as functional. Summed up:
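Isolated tissue in buffer (mM: KCl 4, MgCl2 1.0, NaHCO3 25, KH2PO4 1.2, CaCl2 2, dextrose 11), pH 7.3, gassed 5% CO2/95% O2, 37 °C. Timolol 0.1 mM present. Stimulated with 3 msec constant-current pulses. Duplicate control readings, then each concentration read at steady state (~15 min). EC20 is the mean dose giving a 20% rise in ERP, in μM.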

The species named for assay [2] is Mustela putorius furo. Kind of assay: Peak isometric tension during the basic stimulus trains (S1) during control and compound induced tension, expressed as percent control. Type of assay: functional. An outline of the steps: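 Same preparation: buffer pH 7.3, 5% CO2/95% O2, 37 °C, timolol 0.1 mM, 3 msec constant-current stimulation. Isometric force was recorded, and peak tension was taken during the basic S1 stimulus trains. Readings were made at steady state, about 15 min after each concentration. The change is expressed as percent of control.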

The compound `O=[N+]([O-])c1ccc(CCN2CCN(c3ccc([N+](=O)[O-])cn3)CC2)cc1` came in with an EC20 in assay [1] of 1300 nM. The Tension in assay [2] is -21%.

As to `O=[N+]([O-])c1ccc(CCN2CCN(S(=O)(=O)c3ccc([N+](=O)[O-])cc3)CC2)cc1`, the 20% effect concentration (EC20) in assay [1] amounted to 1000 nM. Moreover, the Tension in assay [2] is -24%.

The compound `O=C(c1ccncc1)N1CCN(CCc2ccc([N+](=O)[O-])cc2)CC1` showed an EC20 in assay [1] of 1000 nM. Besides, the Tension in assay [2] stood at 19%.

The compound `CS(=O)(=O)Nc1ccc(C(=O)N2CCN(CCc3ccccc3)CC2)cc1` yielded a concentration for an effect of 20% (EC20) in assay [1] of 680 nM. In addition, the Tension in assay [2] is on record as 5%.

For the compound `O=C(CN1CCN(C(=O)c2ccc([N+](=O)[O-])cc2)CC1)Nc1ccc([N+](=O)[O-])cc1`, the EC20 in assay [1] is 35 nM. For the same compound, the Tension in assay [2] came out at 5%.

With `O=[N+]([O-])c1ccc(N2CCN(CCc3ccccc3)CC2)cc1`, the EC20 in assay [1] stood at 500 nM. In addition, the Tension in assay [2] is -6%.

In turn, `O=C(c1ccc([N+](=O)[O-])cc1)N1CCNCC1` had an EC20 in assay [1] of 20000 nM. The Tension in assay [2] is -33%.

For the compound `Cc1cccc(CCN2CCC(C(=O)c3ccc(NS(C)(=O)=O)cc3)CC2)n1`, in assay [1], the EC20 was found to be 20 nM. Further, the Tension in assay [2] was determined as 9%.

Consider `Nc1ccc(CCN2CCN(c3ccc(N)cc3)CC2)cc1`, for which, in assay [1], the EC20 was above 100000 nM. Besides, in assay [2], the Tension was -53%.

`O=C(c1ccc([N+](=O)[O-])cc1)N1CCN(Cc2ccc([N+](=O)[O-])cc2)CC1` returned an EC20 in assay [1] of 3500 nM. Moreover, the Tension in assay [2] is recorded as -44%.

Turning to `O=C(c1ccc([N+](=O)[O-])o1)N1CCN(CCc2ccc([N+](=O)[O-])cc2)CC1`, the EC20 in assay [1] came to 140 nM. Also, the Tension in assay [2] is reported as -2%.

In assay [1], `O=C(c1ccc([N+](=O)[O-])cc1)N1CCN(C(=O)c2ccc([N+](=O)[O-])cc2)CC1` gave a 20% effect concentration (EC20) of 7000 nM. Besides, the Tension in assay [2] is on record as -6%.

In turn, `O=C(c1ccc([N+](=O)[O-])cc1)N1CCN(CCc2ccccc2)CC1` came in with an EC20 in assay [1] of 160 nM. In addition, the Tension in assay [2] is -8%.

As for `Nc1ccc(CCN2CCN(c3ccncc3)CC2)cc1`, the EC20 in assay [1] is 15000 nM. Also, the Tension in assay [2] is 9%.

As to `CS(=O)(=O)Nc1ccc(C(=O)N2CCN(CCOc3ccc(N(S(C)(=O)=O)S(C)(=O)=O)cc3)CC2)cc1`, the EC20 in assay [1] is 25000 nM. Further, the Tension in assay [2] is -14%.

The compound `O=C(c1ccc([N+](=O)[O-])cc1)N1CCN(CCc2ccc([N+](=O)[O-])s2)CC1` returned an EC20 in assay [1] of 10 nM. Besides, the Tension in assay [2] is reported as -17%.

With `O=C(c1ccc([N+](=O)[O-])s1)N1CCN(CCc2ccc([N+](=O)[O-])cc2)CC1`, the EC20 in assay [1] worked out at 12 nM. Moreover, in assay [2], the Tension is 0%.

Regarding `CS(=O)(=O)Nc1ccc(CCN2CCN(C(=O)c3ccc(NS(C)(=O)=O)cc3)CC2)cc1`, the EC20 in assay [1] was 2000 nM. Moreover, the Tension in assay [2] was found to be 1%.

Take `O=[N+]([O-])c1ccc(CCN2CCC(c3ccc([N+](=O)[O-])cc3)CC2)cc1`: the EC20 in assay [1] amounted to 300 nM. The Tension in assay [2] is 0%.

In assay [1], `O=C(c1ccc(Cl)cc1)C1CCN(CCc2ccc([N+](=O)[O-])cc2)CC1` showed an EC20 of 300 nM. In assay [2], the Tension is given as -4%.

In assay [1], `O=[N+]([O-])c1ccc(CCN2CCN(c3ccc([N+](=O)[O-])cc3)CC2)cc1` registered an EC20 of 30 nM. Also, the Tension in assay [2] was found to be 5%.

For the compound `O=C(c1ccccc1)N1CCN(CCc2ccc([N+](=O)[O-])cc2)CC1`, in assay [1], the EC20 turned out to be 140 nM. Also, the Tension in assay [2] is on record as -7%.

The compound `Nc1ccc(CCN2CCC(c3ccc(N)cc3)CC2)cc1` had an EC20 in assay [1] of 2000 nM. For the same compound, in assay [2], the Tension is on record as 15%.

On to `CS(=O)(=O)Nc1ccc(C(=O)N2CCN(CCc3ccc([N+](=O)[O-])cc3)CC2)cc1`, for which the EC20 in assay [1] was determined as 60 nM. Further, the Tension in assay [2] is reported as 1%.

In assay [1], `O=[N+]([O-])c1ccc(CCN2CCN(c3ccncc3)CC2)cc1` yielded an EC20 of 30 nM. For the same compound, in assay [2], the Tension turned out to be 8%.

`Nc1ccc(OCCN2CCN(c3ccc(N)cc3)CC2)cc1` came in with an EC20 in assay [1] above 100000 nM. Besides, the Tension in assay [2] was -43%.

As for `O=C(c1ccc([N+](=O)[O-])cc1)N1CCN(CCOc2ccc([N+](=O)[O-])cc2)CC1`, in assay [1], the EC20 worked out at 60 nM. In assay [2], the Tension is 0%.

Consider `O=C(c1ccc([N+](=O)[O-])cc1)N1CCN(CCc2ccc([N+](=O)[O-])cc2)CC1`, for which the EC20 in assay [1] worked out at 3 nM. Moreover, the Tension in assay [2] is -3%.

In the case of `CS(=O)(=O)Nc1ccc(CCN2CCN(C(=O)c3ccc([N+](=O)[O-])cc3)CC2)cc1`, the EC20 in assay [1] was determined as 160 nM. The Tension in assay [2] is recorded as 13%.

In assay [1], `Nc1ccc(CCN2CCN(C(=O)c3ccc([N+](=O)[O-])cc3)CC2)cc1` registered an EC20 of 1400 nM. For the same compound, the Tension in assay [2] is -14%.

With `O=[N+]([O-])c1ccc(OCCN2CCN(c3ccc([N+](=O)[O-])cc3)CC2)cc1`, the EC20 in assay [1] is 350 nM. Moreover, in assay [2], the Tension is recorded as -27%.

In the case of `CS(=O)(=O)Nc1ccc(CCN2CCN(c3ccncc3)CC2)cc1`, the EC20 in assay [1] is 220 nM. Moreover, the Tension in assay [2] is on record as 2%.

`CS(=O)(=O)Nc1ccc(OCCN2CCN(C(=O)c3ccc(NS(C)(=O)=O)cc3)CC2)cc1` showed an EC20 in assay [1] of 15000 nM. Moreover, the Tension in assay [2] is -13%.

In assay [1], `O=C(c1cccc([N+](=O)[O-])c1)N1CCN(CCc2ccc([N+](=O)[O-])cc2)CC1` came in with an EC20 of 270 nM. In addition, the Tension in assay [2] is -7%.

In assay [1], `O=[N+]([O-])c1ccc(CCN2CCN(c3ccccc3)CC2)cc1` registered an EC20 of 800 nM. Moreover, in assay [2], the Tension amounted to 10%.

On to `CN(CCOc1ccc(NS(C)(=O)=O)cc1)CCc1ccc(NS(C)(=O)=O)cc1` [DOFETILIDE], for which the concentration for an effect of 20% (EC20) in assay [1] amounted to 15 nM. Moreover, in assay [2], the Tension is given as 5%.

In the case of `CC(C)NCC(O)c1ccc(NS(C)(=O)=O)cc1` (centres undefined) [SOTALOL], in assay [1], the EC20 was determined as 3500 nM. Further, the Tension in assay [2] is recorded as -13%.
